ChEMBL document CHEMBL5058577, “EUbOPEN Chemogenomics Library 2 (Multiplex)” (2022)

System: Fibroblast
Test: Multiplex assay against human fibroblast
Assay type: toxicity, cell-based
Summary of the method: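 Imaging took place on a CQ1 microscope at 37°C and 5% CO2 once compound had been added to live cells stained at seeding with Hoechst33342, BioTracker Green Microtubule Cytoskeleton Dye, MitoTracker Red and Annexin V Alexa Fluor 680. CellPathfinder machine-learning gating classed cells as Hoechst high-intensity objects or normal cells, classed normal cells as having healthy, pyknosed or fragmented nuclei, and classed pyknosed cells as mitotic or apoptotic. Tubulin, mitochondrial-mass and membrane-permeability phenotypes are per cents of the healthy-nucleus cells.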

[1] = 12 h, 1 µM, compound concentration 1 uM, replicate 1
[2] = 12 h, 1 µM, compound concentration 1 uM, replicate 2
[3] = 12 h, 10 µM, compound concentration 10 uM, replicate 1
[4] = 12 h, 10 µM, compound concentration 10 uM, replicate 2
[5] = 24 h, 1 µM, compound concentration 1 uM, replicate 1
[6] = 24 h, 1 µM, compound concentration 1 uM, replicate 2
[7] = 24 h, 10 µM, compound concentration 10 uM, replicate 1
[8] = 24 h, 10 µM, compound concentration 10 uM, replicate 2
[9] = 48 h, 1 µM, compound concentration 1 uM, replicate 1
[10] = 48 h, 1 µM, compound concentration 1 uM, replicate 2
[11] = 48 h, 10 µM, compound concentration 10 uM, replicate 1
[12] = 48 h, 10 µM, compound concentration 10 uM, replicate 2

Cc1cccc(NC(=O)CN2CCC(c3ccccn3)CC2)c1.Cl.Cl
Population Apoptotic (%) [1]: 47%
Population Fragmented Nuclei (%) [1]: 16%
Population Healthy Nuclei (%) [1]: 70%
Population Hoechst High Intensity Objects (%) [1]: 4%
Population Membrane Permeable-Phenotype (%) [1]: 0%
Population Mitochondria Different-Phenotype (%) [1]: 6%
Population Mitotic Cells (%) [1]: 52%
Population Normal (%) [1]: 95%
Population Pyknosed Nuclei (%) [1]: 12%
Population Tubulin-Different-Phenotype (%) [1]: 34%
Total Cell Count [1]: 140
Population Apoptotic (%) [2]: 33%
Population Fragmented Nuclei (%) [2]: 25%
Population Healthy Nuclei (%) [2]: 55%
Population Hoechst High Intensity Objects (%) [2]: 6%
Population Membrane Permeable-Phenotype (%) [2]: 2%
Population Mitochondria Different-Phenotype (%) [2]: 5%
Population Mitotic Cells (%) [2]: 66%
Population Normal (%) [2]: 93%
Population Pyknosed Nuclei (%) [2]: 19%
Population Tubulin-Different-Phenotype (%) [2]: 35%
Total Cell Count [2]: 232
Population Apoptotic (%) [3]: 59%
Population Fragmented Nuclei (%) [3]: 8%
Population Healthy Nuclei (%) [3]: 78%
Population Hoechst High Intensity Objects (%) [3]: 10%
Population Membrane Permeable-Phenotype (%) [3]: 1%
Population Mitochondria Different-Phenotype (%) [3]: 7%
Population Mitotic Cells (%) [3]: 40%
Population Normal (%) [3]: 89%
Population Pyknosed Nuclei (%) [3]: 13%
Population Tubulin-Different-Phenotype (%) [3]: 36%
Total Cell Count [3]: 229
Population Apoptotic (%) [4]: 34%
Population Fragmented Nuclei (%) [4]: 45%
Population Healthy Nuclei (%) [4]: 30%
Population Hoechst High Intensity Objects (%) [4]: 2%
Population Membrane Permeable-Phenotype (%) [4]: 6%
Population Mitochondria Different-Phenotype (%) [4]: 10%
Population Mitotic Cells (%) [4]: 65%
Population Normal (%) [4]: 98%
Population Pyknosed Nuclei (%) [4]: 23%
Population Tubulin-Different-Phenotype (%) [4]: 56%
Total Cell Count [4]: 100
Population Apoptotic (%) [5]: 50%
Population Fragmented Nuclei (%) [5]: 18%
Population Healthy Nuclei (%) [5]: 70%
Population Hoechst High Intensity Objects (%) [5]: 2%
Population Membrane Permeable-Phenotype (%) [5]: 0%
Population Mitochondria Different-Phenotype (%) [5]: 8%
Population Mitotic Cells (%) [5]: 50%
Population Normal (%) [5]: 97%
Population Pyknosed Nuclei (%) [5]: 10%
Population Tubulin-Different-Phenotype (%) [5]: 25%
Total Cell Count [5]: 134
Population Apoptotic (%) [6]: 40%
Population Fragmented Nuclei (%) [6]: 26%
Population Healthy Nuclei (%) [6]: 53%
Population Hoechst High Intensity Objects (%) [6]: 4%
Population Membrane Permeable-Phenotype (%) [6]: 4%
Population Mitochondria Different-Phenotype (%) [6]: 6%
Population Mitotic Cells (%) [6]: 59%
Population Normal (%) [6]: 95%
Population Pyknosed Nuclei (%) [6]: 19%
Population Tubulin-Different-Phenotype (%) [6]: 30%
Total Cell Count [6]: 239
Population Apoptotic (%) [7]: 64%
Population Fragmented Nuclei (%) [7]: 11%
Population Healthy Nuclei (%) [7]: 81%
Population Hoechst High Intensity Objects (%) [7]: 7%
Population Membrane Permeable-Phenotype (%) [7]: 0%
Population Mitochondria Different-Phenotype (%) [7]: 11%
Population Mitotic Cells (%) [7]: 35%
Population Normal (%) [7]: 92%
Population Pyknosed Nuclei (%) [7]: 6%
Population Tubulin-Different-Phenotype (%) [7]: 38%
Total Cell Count [7]: 217
Population Apoptotic (%) [8]: 42%
Population Fragmented Nuclei (%) [8]: 45%
Population Healthy Nuclei (%) [8]: 34%
Population Hoechst High Intensity Objects (%) [8]: 0%
Population Membrane Permeable-Phenotype (%) [8]: 11%
Population Mitotic Cells (%) [8]: 57%
Population Normal (%) [8]: 100%
Population Pyknosed Nuclei (%) [8]: 20%
Population Tubulin-Different-Phenotype (%) [8]: 50%
Total Cell Count [8]: 105
Population Apoptotic (%) [9]: 80%
Population Fragmented Nuclei (%) [9]: 25%
Population Healthy Nuclei (%) [9]: 63%
Population Hoechst High Intensity Objects (%) [9]: 3%
Population Membrane Permeable-Phenotype (%) [9]: 1%
Population Mitochondria Different-Phenotype (%) [9]: 3%
Population Mitotic Cells (%) [9]: 20%
Population Normal (%) [9]: 96%
Population Pyknosed Nuclei (%) [9]: 11%
Population Tubulin-Different-Phenotype (%) [9]: 28%
Total Cell Count [9]: 138
Population Apoptotic (%) [10]: 60%
Population Fragmented Nuclei (%) [10]: 31%
Population Healthy Nuclei (%) [10]: 55%
Population Membrane Permeable-Phenotype (%) [10]: 4%
Population Mitotic Cells (%) [10]: 39%
Population Pyknosed Nuclei (%) [10]: 12%
Population Tubulin-Different-Phenotype (%) [10]: 35%
Total Cell Count [10]: 229
Population Apoptotic (%) [11]: 76%
Population Fragmented Nuclei (%) [11]: 17%
Population Healthy Nuclei (%) [11]: 75%
Population Hoechst High Intensity Objects (%) [11]: 7%
Population Membrane Permeable-Phenotype (%) [11]: 2%
Population Mitochondria Different-Phenotype (%) [11]: 5%
Population Mitotic Cells (%) [11]: 23%
Population Normal (%) [11]: 92%
Population Pyknosed Nuclei (%) [11]: 7%
Population Tubulin-Different-Phenotype (%) [11]: 44%
Total Cell Count [11]: 238
Population Apoptotic (%) [12]: 28%
Population Fragmented Nuclei (%) [12]: 54%
Population Healthy Nuclei (%) [12]: 39%
Population Hoechst High Intensity Objects (%) [12]: 1%
Population Mitochondria Different-Phenotype (%) [12]: 16%
Population Mitotic Cells (%) [12]: 71%
Population Normal (%) [12]: 98%
Population Pyknosed Nuclei (%) [12]: 6%
Population Tubulin-Different-Phenotype (%) [12]: 61%
Total Cell Count [12]: 109
